# High-throughput results as filed in PubChem BioAssay.
# Compounds with a hit are over-represented: about 2.3% of the library has one in this group of screens.
# Apaf-1 inh – blocks human Apaf-1 apoptosome activity. hit rate 0.71% among 330,000. inhibition, % at 20 µM. reconstituted apoptosome caspase-3 activity, DEVD-Rh110 fluorescence. AID 489030; active = inhibition of at least 40% at 20 µM;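 also: plate controls were DMSO wells for no effect and DEVD-CHO caspase inhibitor wells for full effect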
#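 Material: reconstituted apoptosome with Apaf-1, cytochrome c, caspase-9, procaspase-3, dATP. Technique: Rh110 fluorescence intensity. Buffer or medium: pH 7.5 Hepes buffer with CHAPS, BSA, DTT. Times: 30 min plus 50 min, RT.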
# PAFAH2 inh – inhibitors of human PAFAH2 | Q99487 | recombinant PAFAH2, FP-rhodamine activity probe, fluorescence polarization | inhibition, % at 3.39 µM | hit rate 0.99% among 340,000 | AID 492956;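 active = inhibition above the mean over all tested compounds plus 3 SD, cut at about 30% in these data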;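 also: inhibitors block probe labeling of enzyme so polarization drops; 0% = enzyme with DMSO and 100% = wells lacking PAFAH2 protein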
# PAFAH1B2 FP inh – PAFAH1B2 (human) inhibition. P68402. recombinant PAFAH1B2, FP-rhodamine activity probe, fluorescence polarization. inhibition, % at 3.39 µM. hit rate 1.2% among 340,000. AID 492953;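 active = inhibition above the mean of all tested compounds plus 3 SD, cut at about 24% in these data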;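 also: 0% = enzyme with DMSO and 100% = wells lacking PAFAH1B2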
# Target sequence (P68402 whole entry, looked up): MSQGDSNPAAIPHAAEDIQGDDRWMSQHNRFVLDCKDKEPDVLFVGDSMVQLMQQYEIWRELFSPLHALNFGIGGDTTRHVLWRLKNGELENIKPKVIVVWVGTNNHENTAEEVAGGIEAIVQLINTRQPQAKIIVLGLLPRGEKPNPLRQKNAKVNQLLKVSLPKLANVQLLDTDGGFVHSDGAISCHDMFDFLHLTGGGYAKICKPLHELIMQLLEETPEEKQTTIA
# PAFAH1B3 inh – PAFAH1B3 (human) inhibition. Q15102. recombinant PAFAH1B3, FP-rhodamine probe, fluorescence polarization. inhibition, % at 3.39 µM. hit rate 0.28% among 340,000. AID 492972;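 active = inhibition above the screen-wide average of all tested compounds plus 3 SD, cut at about 25% in these data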;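 also: 0% = enzyme with DMSO only and 100% = wells lacking PAFAH1B3 protein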
# Target sequence (Q15102 whole entry, looked up): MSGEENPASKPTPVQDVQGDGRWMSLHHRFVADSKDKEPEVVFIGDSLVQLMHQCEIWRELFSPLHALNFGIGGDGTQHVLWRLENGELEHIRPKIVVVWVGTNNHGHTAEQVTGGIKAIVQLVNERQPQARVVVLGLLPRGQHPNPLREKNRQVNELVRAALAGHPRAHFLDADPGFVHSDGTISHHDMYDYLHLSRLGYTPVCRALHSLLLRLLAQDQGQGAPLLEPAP
# TDP2 inh – TDP2 (human) inhibition, absorbance primary screen | O95551 | recombinant TDP2, T5PNP hydrolysis, p-nitrophenol absorbance 415 nm | inhibition, % at 12.8 µM | hit rate 0.34% among 370,000 | AID 720702;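 active = inhibition above the mean of all tested compounds plus 3 SD, set per campaign, cut at about 25% in these data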;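 also: 0% = DMSO with enzyme and 100% = buffer with substrate but no TDP2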
#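 Assay system: recombinant human TDP2 / Reagent: T5PNP substrate at 5 mM, a TopII-DNA adduct mimic / Measured by: epi absorbance from released p-nitrophenol / Evaluation: % inhibition relative to enzyme-containing and enzyme-free wells / Control set: enzyme-free and DMSO wells / Replicates: each compound tested once, singlicate / Schedule: enzyme reaction with compound for 2 h at 37 °C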
# Apaf-1 inh conf – Apaf-1 inhibition, single-dose confirmed | AID 504614 | hit rate 25% among 1,800 | shares compounds with Apaf-1 inh | reconstituted apoptosome, caspase-3 DEVD-Rh110 fluorescence | inhibition, % at 20 µM;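 active = mean inhibition of at least 40% at 20 µM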;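 also: plate controls were DMSO wells for no effect and DEVD-CHO caspase inhibitor control wells for full effect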
# Rh110 quench – Rh110 signal interference in Apaf-1 inhibitor counter-screen; shares compounds with Apaf-1 inh; Rh110 fluorescence interference, quenched caspase reaction; activation (fluorescence interference), % at 20 µM; 1,800 tested, under 10 active; AID 504615;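 active = signal rise of 40% or more at 20 µM, treated as a fluorescence artifact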
# Fluor interf inh – counter-screen for Apaf-1 inhibitors: fluorescence interference, dose response. 460 tested, under 10 active. shares compounds with Apaf-1 inh. fluorescence interference counterscreen, Apaf-1 assay format. IC50, µM. AID 588538; call rule not given here
# * marks the source's active call; other numbers are inactive results; · = not tested or not shown.
SMILES,Apaf-1 inh,PAFAH2 inh,PAFAH1B2 FP inh,PAFAH1B3 inh,TDP2 inh,Apaf-1 inh conf,Rh110 quench,others
CCCOc1cc(N)ccc1C(=O)OCCN(CC)CC,-7.1,-12.5,1.8,-2.6,-5.2,·,·,
CC1CCN(C2=C(NS(=O)(=O)c3ccc(Br)cc3)C(=O)c3ccccc3C2=O)CC1,53.9*,12.0,10.9,3.2,7.8,26.4,-2.6,
O=C(N/N=C\C=C\c1ccc([N+](=O)[O-])o1)c1cccs1,49.0*,4.6,-1.1,10.4,-15.7,8.0,6.5,
COc1ccc(Nc2ccc(OC)cc2)cc1,79.9*,·,·,·,1.0,-6.5,0.1,
O=C(O)CC(NC(=O)c1sc2ccccc2c1Cl)c1ccc(OC2CCCC2)cc1 (stereo unspecified),44.4*,-2.1,8.1,18.9,-6.4,10.6,1.0,
C/C(=C/c1nc(N)n(Cc2ccccc2)c1Cc1ccccc1)Cn1[nH]c(=O)n(-c2ccccc2)c1=O,·,·,·,·,0.1,·,·,
CC1CCN(C2=C(NS(=O)(=O)c3ccc(Cl)cc3)C(=O)c3ccccc3C2=O)CC1,46.4*,10.3,3.7,14.7,-0.8,14.9,-20.7,
COC(=O)[C@]12C[C@H](CC(=O)N3CCCCC3)C(=O)N(CCC3=CCCCC3)C1=C[C@H](C(C)C)O[C@@H]2C1CC1,·,·,·,·,2.6,·,·,
Cc1ccc(-n2nc(C)c3c2OC(N)=C(C#N)C3c2ccoc2)cc1 (stereo unspecified),81.0*,2.6,0.4,0.1,9.5,17.0,2.7,
COc1cccc(/C=N/NC(=O)NC23CC4CC(CC(C4)C2)C3)c1O,40.1*,·,·,·,·,14.8,3.8,
CCOc1c(O)ccc(/C=C2\SC(=S)NC2=O)c1[N+](=O)[O-],55.5*,7.2,9.4,24.6,8.4,55.0*,4.8,Fluor interf inh=>100
COc1ccc(CN(C)C(C#Cc2ccccc2)Cc2ccccc2)c(OC)c1 (stereo unspecified),·,·,·,·,5.3,·,·,
CCC(=O)N(C1=C(NC)C(=O)c2ccccc2C1=O)C(C)C,68.6*,-3.1,1.9,14.8,6.3,49.2*,-0.8,Fluor interf inh=>100
Cc1cnc(NC(=O)CSc2ncc(-c3ccccc3)n2Cc2ccco2)s1,41.9*,-4.0,3.2,-4.5,4.3,20.5,11.2,
CC1(C)CC2CN(Cc3ccccc3)S(=O)(=O)N2C1 (stereo unspecified),·,·,·,·,-6.4,·,·,
O=C(CN1CCCCCC1)N/N=C/c1ccc2ccccc2c1,·,-2.1,5.6,14.4,-0.5,·,·,
O=S1(=O)c2ccc(N3CCCC3)cc2Oc2ccccc2CN1Cc1cn(Cc2ccc(F)cc2)nn1,·,·,·,·,9.9,·,·,
O=C(Nc1ccc(N2CCCC2)cc1)C(Cl)c1ccccc1 (stereo unspecified),65.0*,9.0,11.9,2.4,·,25.7,2.6,
Brc1ccc(-c2cn3nc4c(nc3n2)CCCC4)cc1,41.2*,6.8,4.2,9.1,6.4,31.9,7.0,
O=C1C(Cl)=C(NCc2cccnc2)C(=O)c2ccccc21,84.7*,6.6,7.8,19.0,10.7,64.9*,7.8,Fluor interf inh=>100
O=C(c1ccc2nc(-c3ccco3)c(-c3ccco3)nc2c1)N1CCN(c2ncccn2)CC1,57.5*,13.6,2.2,20.9,11.3,22.5,0.5,
S=C1Nc2ccccc2CS1,·,·,·,·,4.2,·,·,
CCCCCCSc1cc(-c2nc3ccc(C)cn3c2NCCCC)ccc1OC,46.2*,6.9,-4.1,8.7,6.6,21.2,19.4,
C=CCNC(=O)c1onc(CSc2cc(C)ccc2C)c1C(=O)O,-8.0,15.3,2.3,-0.5,14.1,·,·,
CN1N=C(C(C)(C)C)CC1=O,41.1*,·,·,·,5.7,10.8,7.4,
SMILES,Apaf-1 inh,PAFAH2 inh,PAFAH1B2 FP inh,PAFAH1B3 inh,TDP2 inh,Apaf-1 inh conf,Rh110 quench,others
CCCCCCSc1ccc(-c2nc3ccc(C)cn3c2NCc2ccccc2)cc1OC,41.5*,6.4,3.4,15.4,-1.8,21.1,-0.8,
CCOC(=O)N1CCc2c(sc3c2C(=O)NC(c2ccccc2)N3)C1 (stereo unspecified),81.1*,8.6,4.8,12.2,·,19.6,0.6,
COC(=O)[C@]12C[C@H](CC(=O)NCc3ccc(OC)c(OC)c3)C(=O)N(Cc3ccccc3)C1=C[C@H](C(C)(C)C)O[C@@H]2C,·,·,·,·,5.2,·,·,
CCOC(=O)c1ccccc1S(=O)(=O)N1CCN(c2nc(-c3cccs3)nc3ccccc23)CC1,·,·,·,·,2.5,·,·,
COc1cc(NC(=O)C2CCCN(S(=O)(=O)c3cccc4cccnc34)C2)cc(OC)c1 (stereo unspecified),·,·,·,·,-0.7,·,·,
O=C(OCCN1CCN(C2CN(Cc3cn(Cc4ccccc4C(F)(F)F)nn3)S(=O)(=O)C2)CC1)c1cc2ccccc2o1 (stereo unspecified),·,·,·,·,-4.2,·,·,
Fc1cccc(-c2csc(-c3ccno3)n2)c1,-13.1,-1.4,2.0,-1.8,-6.2,·,·,
CC(C)(C)N(NC(=O)Nc1cccc(F)c1)C(=O)c1ccccc1Cl,·,·,·,·,-8.2,·,·,
Oc1ccc(C[C@H]2CNCCN2CC2CCCCC2)cc1,-4.3,0.4,1.1,3.8,-8.8,·,·,
CCn1cc(C(=O)OCC(=O)OC2CC(C)CCC2C(C)C)c(=O)c2ccc(C)nc21 (stereo unspecified),47.6*,3.5,14.1,2.2,-10.2,26.1,7.2,
CCCCCCSc1ccc(-c2nc3cnccn3c2NCCCC)cc1,55.9*,1.6,13.3,0.0,-8.9,30.4,23.3,
O=C(C(=O)N1CCC(CNC(=O)c2sc3ccccc3c2Cl)CC1)c1cccs1,·,·,·,·,-9.5,·,·,
Cc1ccc(NC(=O)Cc2nc(COC(=O)c3c(F)cccc3Cl)cs2)cc1,3.2,20.1,0.7,8.0,3.7,·,·,
COc1ccc(CN2CC(C(=O)NCc3cccc(OC)c3)CC2=O)cc1 (stereo unspecified),66.7*,7.0,0.6,-5.8,-12.8,10.7,3.9,
COCCCn1c(=O)c2sccc2n(Cc2ccccc2C)c1=O,60.1*,9.8,2.4,-0.7,12.3,8.3,4.2,
O=C(NNS(=O)(=O)c1ccccc1)c1ccccc1-n1cccc1,-0.9,8.9,3.4,4.7,15.4,·,·,
CN1C(C(=O)NCC2CC2)CC2Cn3c(nc4cc5ccccc5cc43)C21 (stereo unspecified),41.5*,6.1,8.6,5.0,2.9,10.0,-2.2,
COCC(=O)N[C@@H]1C[C@@H]2O[C@H](CO)CC[C@@H]2O[C@@H]1CCc1ccc(-c2ccccc2)cc1,·,·,·,·,4.2,·,·,
CCOc1ccc(CCNC(=O)CN2C(=O)NC3(CCCC3)C2=O)cc1OCC,-3.1,0.0,0.0,1.1,2.9,·,·,
COc1cccc(N2CCN(CC(=O)Nc3ccccc3C(=O)NCCc3ccccc3)CC2)c1,49.5*,-3.2,0.5,3.1,-11.1,12.2,4.6,
